# From the RNAGym collection of RNA variant scans (doi:10.1126/science.aae0568)
# This sample holds only a part of the variants without activity.
# B1: tRNA (parent)
# chain: GUUCCGUUGGCGUAAUGGUAACGCGUCUCCCUCCUAAGGAGAAGACUGCGGGUUCGAGUCCCGUACGGAACG
# Variants of: B1
# Assay: yeast fitness relative to wild type (ratio to wild type); higher = fitter; tRNA-Arg(CCU), competitive growth, 37 C, YPD
# Outline: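 Amplicons of the tRNA-Arg(CCU) gene were sequenced, 100-nucleotide paired-end, from the start population and from each end population of a pooled yeast competition. The competition, in six parallel replicates, lasted 24 hours in YPD at 37°C. Fitness relative to wild type was calculated from changes in genotype frequencies. Genotypes had to have ≥ 100 starting reads, and estimates < 0.5 were set to 0.5.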
row,Variant,yeast fitness
1,G39C U64C,0.959
2,A40C C60U G67A,≤ 0.5
3,A40C U53A,0.599
4,A40C U53C,0.828
5,G39C C46A A69C,0.53
6,A40G A45U G56A,0.601
7,A40C A70C,0.94
8,A40C A70G,0.979
9,A40C A57U C61U,≤ 0.5
10,G39A G63C,0.728
11,G39C C60U A69C,0.565
12,G39C G52C,0.635
13,G39A G68C A70G,≤ 0.5
14,G39C A42C A45C,0.538
15,G39C A65G,0.754
16,G39C C46U C62U C66G,≤ 0.5
17,G39C C46A C62G,≤ 0.5
18,G39C G44C A65C,≤ 0.5
19,G39C U54G A70C,0.564
20,A40C A43U C61A,0.611
21,A40G A43G C62G,≤ 0.5
22,A40G A57U C60U A70G,0.624
23,A40C A42C U53A,≤ 0.5
24,A40C A42G,0.886

row,Variant,yeast fitness
1,G39C A57C,≤ 0.5
2,A40C C49U,0.892
3,A40C A42C G56A G67A,≤ 0.5
4,A40C C62G G63A,≤ 0.5
5,G39C C61U,0.751
6,A40C C46A C61G A69G,≤ 0.5
7,A40G A43U C55G,0.535
8,G39C U53A C62A G68C,≤ 0.5
9,G39A U47A C55U G67A A69G,≤ 0.5
10,G39C U54G A65G,≤ 0.5
11,G39C C49G,0.59
12,G39C C49U,0.827
13,G39C G50A U59C,≤ 0.5
14,A40C A57G,0.813
15,A40C G44C C55G,≤ 0.5
16,G39C G44C C46U,0.588
17,G39C G44C,0.749
18,G39C A43C G56A C60G,≤ 0.5
19,G39C G44C G50A,0.566
20,A40C G67C,0.907
21,A40C G67U,0.815
22,G39C G44C G56C,≤ 0.5
23,A40C C46U G52C,≤ 0.5
24,A40G A43G G44C C66U,≤ 0.5

row,Variant,yeast fitness
1,G39C G44C C46U A70U,≤ 0.5
2,G39C A43C A57C,0.628
3,G39C G41A C60G C61U C62G A65U,0.547
4,A40C G56C C66G,≤ 0.5
5,A40C C61A A65U,0.625
6,A40C U54C,0.963
7,A40C A65U,0.817
8,A40C A65C,0.825
9,A40C A65G,0.924
10,G39C G63A,0.7
11,G39C G51A,0.739
12,G39C C46U C49U G56A G68C,0.54
13,A40C C46G G51C A57C A65U A70C,0.555
14,A40C A57G A70C,0.55
15,A40G A45U,0.786
16,A40G A45G,0.849
17,G39C A40U U64G,≤ 0.5
18,G39C C55G,≤ 0.5
19,G39C A42G A43U C62U A69U,≤ 0.5
20,A40C A42C A70U,0.549
21,G39C C60A,0.587
22,G39C C60U,0.656
23,G39C C60G,0.619
24,A40C C60G C62G,≤ 0.5

row,Variant,yeast fitness
1,A40C A57U C60G C66G,≤ 0.5
2,A40C A43U C60U,0.588
3,A40C C62U U64C,0.534
4,G39A G68U,0.824
5,A40C A43U,0.986
6,A40C A43G,0.741
7,G39C G50A,0.752
8,G39C G50C,0.575
9,A40C G50C,0.644
10,G39U G52A,0.779
11,G39U C49A G58C,0.646
12,G39A U53A,0.596
13,A40C G41C G67C,≤ 0.5
14,A40C C62U,0.863
15,G39C U47C,0.822
16,A40C C55U C60G C62A,0.546
17,G39U C66U,0.854
18,G39C G48C G52C,≤ 0.5
19,G39C C60G A70U,0.524
20,A40C A42G A43G C49A G52A,≤ 0.5
21,A40C A42G G56C,0.588
22,G39C A43G U53A C62A G68C,≤ 0.5
23,G39C A43G G48C C49A G50A,≤ 0.5
24,A40C C61A C66A,≤ 0.5

row,Variant,yeast fitness
1,A40C A45C A70U,≤ 0.5
2,A40C A42U C49U G50C C66U,0.565
3,G39C A43G G44C A45U C49G,0.563
4,A40C A45C C62U,≤ 0.5
5,A40C A42U G56A C66G,≤ 0.5
6,G39A U47A,0.89
7,A40C A65U C66A,0.562
8,A40C C49A G51C U59A,≤ 0.5
9,A40C G58C,0.922
10,G39C A57C C61A U64C,≤ 0.5
11,G39A U59C,0.956
12,A40G A45G U53A,≤ 0.5
13,A40G A57C C62U,≤ 0.5
14,A40G A43G G44C,≤ 0.5
15,G39C C46G,0.875
16,G39C G51C A65G,≤ 0.5
17,A40C G52C,0.685
18,G39C C62U G63C,≤ 0.5
19,G39C A40C G41A A42G A65U,≤ 0.5
20,A40C C60U C61U,≤ 0.5
21,G39C A69C,0.834
22,G39C A69U,0.826
23,A40C A69U,0.843
24,A40C A69C,0.765

row,Variant,yeast fitness
1,G39C A42C,0.687
2,A40C G51A U54A,≤ 0.5
3,G39C A43U G58C,0.57
4,A40C G67U G68C,0.585
5,G39C C62G,0.607
6,G39C A43U A70U,0.691
7,A40C C46U,0.875
8,A40C C46A,0.994
9,A40G A42C,0.757
10,A40G A42U,0.71
11,A40C G63A,0.815
12,G39C U53G,0.578
13,A40C C49G C60G,0.532
14,G39C G67A A70G,0.648
15,G39C A43U,0.934
16,G39C A43G,0.684
17,A40C G56A G58C,0.598
18,A40C G50A C62U,0.543
19,A40G A45G G52A,≤ 0.5
20,A40C U47A,0.636
21,A40C A42U C49G C66G,0.612
22,G39C G50A U64A,≤ 0.5
23,G39A U47A A57G,≤ 0.5
24,G39C A42C A45C A70C,≤ 0.5

row,Variant,yeast fitness
1,G39A G56C,0.603
2,G39A U53A G68C,≤ 0.5
3,A40C C55U,0.929
4,A40C C55G,0.527
5,A40C C66G,0.669
6,A40C C66A,0.755
7,G39C G44C G52C G56A,≤ 0.5
8,G39C A57C A70U,≤ 0.5
9,A40C G51A G63A A69C,≤ 0.5
10,G39A U54A,0.61
11,A40G A42U C49A,≤ 0.5
12,A40C G41A,0.978
13,A40C G41C,0.56
14,A40C A45G,1
15,A40C A45U,0.98
16,A40C A45G U59A,0.573
17,A40G A57G,0.969
18,A40G A45C C49G G67C A69U,≤ 0.5
19,G39C A42G G63A,≤ 0.5
20,G39C G67C,0.742
21,G39C A65G A70U,≤ 0.5
22,G39C C62A U64A,≤ 0.5
23,A40C G48A,1.02
